# Screens (PubChem BioAssay)
# SKN-1 inh: C. elegans SKN-1 inhibition; C. elegans VP596 Pgst-4::GFP/RFP ratio, acrylamide-induced, 24 h; inhibition, % at 21.8 µM; 360,000 tested, 0.49% active; AID 624304;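 active = interference check ratio from 0.5 to 1.5 plus GFP to RFP signal ratio inhibition reaching or exceeding a fixed threshold, cut at about 30% in these data, passing the limit was not always enough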
# Neddyl block: inhibitors of human cullin neddylation; AID 651699; P61081+Q13564; 360,000 tested, 0.58% active; TR-FRET cullin neddylation, biochemical; calls only at 25 µM; in the data active = inhibition above about 36%
# Tn6 DDE FP: inhibitors of Tn6 peptide binding to human fibrin DD(E); Fibrin DD(E) TRITC-Tn6 fluorescence polarization displacement; 370,000 tested, 0.21% active; P02675; inhibition, % at 8.3 µM;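 active = inhibition above a per-campaign cutoff: mean of compounds within control limits plus 3 SD, cut at about 15% in these data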
# Target sequence (P02675 whole entry, looked up): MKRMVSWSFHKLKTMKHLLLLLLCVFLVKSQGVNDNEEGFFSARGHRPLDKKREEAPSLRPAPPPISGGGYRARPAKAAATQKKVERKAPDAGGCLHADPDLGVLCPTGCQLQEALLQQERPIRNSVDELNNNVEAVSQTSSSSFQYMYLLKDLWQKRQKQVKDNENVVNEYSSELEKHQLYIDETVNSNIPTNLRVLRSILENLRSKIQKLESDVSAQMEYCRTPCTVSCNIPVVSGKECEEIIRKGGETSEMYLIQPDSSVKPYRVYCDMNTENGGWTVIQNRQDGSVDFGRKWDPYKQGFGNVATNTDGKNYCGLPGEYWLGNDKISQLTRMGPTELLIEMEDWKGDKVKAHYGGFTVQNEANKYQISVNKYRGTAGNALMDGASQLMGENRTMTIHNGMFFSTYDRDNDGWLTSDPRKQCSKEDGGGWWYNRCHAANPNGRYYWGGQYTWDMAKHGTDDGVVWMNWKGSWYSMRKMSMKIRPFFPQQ
# proKLK7 act: activates the human kallikrein-7 zymogen; 370,000 tested, 0.9% active; AID 652039; purified proKLK7, EDANS-DABCYL substrate fluorescence; 100% is mature enzyme control, 0% vehicle; P49862; activation, % at 7 µM;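 active = activation above the mean of all tested compounds plus 3 SD, computed per campaign excluding outliers beyond control limits, cut at about 13% in these data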
# Target sequence (P49862 whole entry, looked up): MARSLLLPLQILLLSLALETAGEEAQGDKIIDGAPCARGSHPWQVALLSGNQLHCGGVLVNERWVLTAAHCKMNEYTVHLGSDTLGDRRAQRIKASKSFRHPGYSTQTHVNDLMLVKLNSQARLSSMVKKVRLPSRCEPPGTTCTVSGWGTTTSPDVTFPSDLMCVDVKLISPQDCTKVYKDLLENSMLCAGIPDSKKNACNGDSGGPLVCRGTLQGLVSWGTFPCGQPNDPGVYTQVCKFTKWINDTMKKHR
# DDE Tn7 FP inh: DD(E)-Tn7 binding inhibition, primary FP screen. P02675. FP displacement of FITC-Tn7 peptide from fibrin DD(E); 0% = median of compound wells per plate. inhibition, % at 8.3 µM. 370,000 tested, 0.13% active. AID 720508;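 active = inhibition above the mean of compounds falling within the control limits plus 3 SD of them, cut at about 14% in these data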
#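 Also added: labelled Tn7 tracer, 0.1 µM; Assay system: human fibrin DD(E) protein; Amount: 2 µM fibrin DD(E); Schedule: 10 min compound pre-incubation, 3 h probe incubation at room temperature; Repeats: one replicate per compound; Read-out basis: percent inhibition; Measured by: fluorescence polarization of the labelled Tn7 tracer.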
# MT1-MMP act inh: MT1-MMP (human) activation inhibition. 360,000 tested, 0.061% active. HT1080 RFP-PRO-GFP cells, GFP/RFP ratio fluorescence, overnight; percent of plate control window, DMSO zero. GFP/RFP ratio change, % at 20 µM. AID 651647. P50281;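 active = GFP/RFP ratio change of at least 30% with cell ATP level not reduced by more than half and red fluorescence within 50% of control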
#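 Assay system: RFP-PRO-GFP reporter HT1080 cells; read-out basis: GFP/RFP fluorescence ratio; benchmarks: DMSO wells and RFP-L50D-GFP cells; doses: 20 µM single dose, 1% DMSO; schedule: overnight cell settling, then overnight compound exposure, 37 °C, 5% CO2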
# proKLK7 act conf: confirmation of human kallikrein-7 zymogen activators; shares compounds with proKLK7 act; purified proKLK7, EDANS-DABCYL substrate fluorescence; scaled: vehicle 0, mature enzyme 100; activation, % at 7 µM; 3,200 tested, 68% active;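 active = activation, as change over the incubation, above the mean of all tested compounds plus 3 SD, cut at about 13% in these data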
# EDANS-DABCYL int: fluorescence interference counter-screen for KLK7 activators. shares compounds with proKLK7 act. activation, % at 7 µM. AID 686952. 3,200 tested, 80% active. EDANS-DABCYL substrate fluorescence interference, no enzyme, 4 h; solvent 0%, active enzyme control 100%;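 active = activation above the all-compound mean plus 3 SD, ignoring values outside control-based bounds, cut at about 4.8% in these data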;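 also: value is the 4 h activation minus the activation read at time zero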
# K7 EDANS ctr: EDANS fluorescence interference in dose response, no enzyme | EC50, µM | EDANS-DABCYL peptide fluorescence interference | AID 720493 | 250 tested, 20% active | shares compounds with proKLK7 act;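 active = compounds that raise the fluorescence signal in this interference counterscreen, with EC50 at or below 10 µM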;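 also: intact quenched peptide substrate alone read at 355 nm excitation and 520 nm emission; signal is fluorescence gain from T0 to T4 after four hours at room temperature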
# Tn7 DDE conf: DD(E)-Tn7 binding inhibition, FP confirmation. shares compounds with DDE Tn7 FP inh. FP displacement of TRITC-Tn7 peptide from DD(E); 0% set at plate's compound-well median. inhibition, % at 8.3 µM. 460 tested, 5% active;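 active = inhibition above the campaign cutoff, the mean of compounds within control limits plus 3 SD, cut at about 14% in these data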;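 also: displacers lower polarization since freed probe rises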
# DDE Tn7 FP ctr: DD(E)-Tn7 binding inhibition, counter-screen. shares compounds with DDE Tn7 FP inh. fibrin DD(E), TRITC-Tn7 probe displacement, fluorescence polarization. inhibition, % at 8.3 µM. 460 tested, 3% active;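 active = inhibition above the cutoff, the mean of compounds lying between the control bounds plus 3 SD of those compounds, cut at about 17% in these data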
# DDE Tn6 FP ctr: counter-screen for inhibitors of Tn6 peptide binding to fibrin DD(E); AID 720621; TRITC-Tn6 fluorescence polarization displacement; 0% = median of compound wells, not DMSO; shares compounds with Tn6 DDE FP; 680 tested, 2% active; inhibition, % at 8.3 µM;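 active = inhibition above the mean of test compounds lying between the control limits plus 3 SD of those, cut at about 14% in these data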
# DDE Tn6 confirm: confirmation of inhibitors of Tn6 binding to human fibrin DD(E); FP displacement of TRITC-Tn6 peptide from DD(E); 0% = per-plate median of test wells; inhibition, % at 8.3 µM; shares compounds with Tn6 DDE FP; 680 tested, 10% active;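 active = inhibition above the mean of compounds lying within the control limits plus 3 SD, cut at about 16% in these data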
# Hits are given with their value; n = inactive; x = not tested or not shown. The list is not random: actives were taken first. Their share in the collection is about 2.2%.
SMILES,SKN-1 inh,Neddyl block,Tn6 DDE FP,proKLK7 act,DDE Tn7 FP inh,MT1-MMP act inh,proKLK7 act conf,EDANS-DABCYL int,Tn7 DDE conf,DDE Tn7 FP ctr,others
COCC(C)n1c(C)cc(C(=O)Cn2nc(C(=O)O)c3ccccc3c2=O)c1C (stereo not drawn),n,n,n,n,n,n,x,x,x,x,
C[C@]12CCC(=O)C=C1CCC1C2CC[C@@]2(C)C1CCC21OCCO1 (stereo partly drawn),n,n,n,n,n,n,x,x,x,x,
CN(C)C(=O)c1cccc(-c2cnc3c(NC=O)cc(-c4ccccc4N(C)C)cn23)c1,n,n,31,105,n,n,217,237,x,x,DDE Tn6 FP ctr=n;DDE Tn6 confirm=n
COc1cccc(OC)c1C(=O)OCC(=O)NCCCc1ccccc1,n,n,n,n,15,n,x,x,n,n,
COc1ccc(CNC(=O)C[C@H]2C[C@H](C(=O)N3CCOCC3)[C@@]3(C)c4[nH]c5cc(-c6ccco6)ccc5c4CCN3C2=O)cc1OC,n,x,115,100,46,n,57,64,n,n,DDE Tn6 FP ctr=n;DDE Tn6 confirm=n
CNC(=O)CSc1nnc(C2CC2)n1-c1ccccc1,n,n,n,n,n,n,x,x,x,x,
CN(C)S(=O)(=O)c1cccc(NC(=O)CCNC(=O)Nc2ccccc2)c1,n,n,n,n,n,n,x,x,x,x,
CCC1(C)NC(=O)N(CC(=O)N2N=C(c3ccccc3)CC2c2ccc(OC)cc2)C1=O (stereo not drawn),n,n,n,n,17,n,x,x,n,n,
CCCCNC(=O)CCC(=O)Nc1ccc2nc(N3CCOCC3)cc(C)c2c1,n,x,n,n,n,n,x,x,x,x,
Cc1ccccc1CNS(=O)(=O)c1c(C(=O)N2CCCC2)c(C)n(C)c1C,n,n,n,n,n,n,x,x,x,x,
CC(C)(C)OC(=O)C(Oc1ccccc1[N+](=O)[O-])C(=O)OC(C)(C)C,n,n,n,325,19,n,217,205,n,n,
COc1ccc(Nc2ncnc3c2cnn3Cc2ccccc2)cc1,n,n,n,n,n,n,x,x,x,x,
Nc1nc2nc(-c3cccs3)cc(C(F)(F)F)n2n1,n,n,n,81.8,n,n,74.7,78.4,x,x,
O=C1C2CCCCN2C(=O)N1CCCN1CCN(c2ccc(F)cc2)CC1 (stereo not drawn),n,n,x,x,x,n,x,x,x,x,
COC(=O)c1ccc2c(c1)C(C)(C)C(/C=C/c1ccccc1O)=[N+]2C,n,x,58,32,n,n,n,n,x,x,DDE Tn6 FP ctr=n;DDE Tn6 confirm=n
O=C1CCN2C=Nc3cccc4ccc1c2c34,n,n,n,56,63,n,68,66,30,n,
COc1ccc(CNC(=O)c2noc(C(C)C)c2[N+](=O)[O-])cc1,n,n,n,n,n,n,x,x,x,x,
O=c1oc2c(O)cccc2cc1-c1nc2ccccc2[nH]1,n,x,n,46,36,n,75,67,21,n,
COc1ccc(/C=C/c2cc(C(=O)O)c3ccccc3n2)cc1,n,x,n,13,38,n,72,72,n,n,
O=C1C=C(N2CCOCC2)c2cccc3cccc1c23,n,n,31,27,25,n,n,n,n,n,DDE Tn6 FP ctr=n;DDE Tn6 confirm=n
CCCCNC(=O)N1CCN(C(=O)c2ccco2)CC1,n,n,n,n,n,n,x,x,x,x,
COc1cccc2cccc(/C=N/n3cnnc3)c12,n,x,n,15.4,n,n,15.2,10.1,x,x,K7 EDANS ctr=n
CCCc1cc(NCCOCCO)n2c(nc3ccccc32)c1C#N,n,x,n,44.7,n,n,42.3,27.2,x,x,K7 EDANS ctr=n
O=C(c1ccccc1)c1cc([N+](=O)[O-])ccc1N1CCOCC1,n,n,n,n,n,n,x,x,x,x,
CCNC(=O)c1cc2c(=O)n3cccc(C)c3nc2n(Cc2ccc(C)cc2)c1=N,n,x,n,n,n,n,x,x,x,x,
SMILES,SKN-1 inh,Neddyl block,Tn6 DDE FP,proKLK7 act,DDE Tn7 FP inh,MT1-MMP act inh,proKLK7 act conf,EDANS-DABCYL int,Tn7 DDE conf,DDE Tn7 FP ctr,others
COCCn1c2nc(=O)n(-c3ccccc3)c(=O)c-2nc2ccccc21,n,n,n,49,51,n,40,45,26,n,
CC(=O)Nc1cncc(-c2ccccc2C(C)=O)n1,n,n,n,n,n,n,x,x,x,x,
O=C(Nc1cccc(Cl)c1)Nc1sccc1-c1nc2ccccc2s1,n,x,n,n,n,n,x,x,x,x,
CN1CCN(c2ccccc2NC(=O)c2ccc(-c3ccc(Br)cc3)o2)CC1,n,n,x,x,x,n,x,x,x,x,
COc1ccc(NS(=O)(=O)c2ccc3c(c2)NC(=O)C(C)S3)cc1 (stereo not drawn),n,n,n,n,14,n,x,x,n,n,
O=C(CCCCCn1c(=S)[nH]c2ccc(N3CCOCC3)cc2c1=O)NCc1cccc(Cl)c1,n,x,n,17,n,n,n,n,x,x,
COC(=O)/C=C/c1c(C)nc(NCc2ccccc2)nc1Cl,n,n,n,29,n,n,50,51,x,x,
O=[N+]([O-])c1ccc(NNS(=O)(=O)c2cc(Cl)ccc2Cl)nc1,n,n,n,n,n,n,x,x,x,x,
CCOC(=O)C1(C)C(=O)CC2c3nc4ccccc4cc3CN2C1=O (stereo not drawn),n,n,75,20,n,n,n,n,x,x,DDE Tn6 FP ctr=n;DDE Tn6 confirm=47
CCn1ccnc1CN1CCCC(C(=O)c2ccc3cc(OC)ccc3c2)C1 (stereo not drawn),n,x,n,35.9,n,n,n,n,x,x,
Cc1cc2c(C)cc(=O)[nH]c2cc1NC(=O)CCl,n,n,n,n,n,n,x,x,x,x,
Cc1cc(CN2CCCC(N3CCc4ccccc4C3)C2)cc(C)c1O (stereo not drawn),n,n,n,n,n,n,x,x,x,x,
